An excerpt weighted towards active compounds, which were near 2.8% of everything screened.
pPAFAH FP inh: pPAFAH enzyme inhibitors, primary screen, biochemical, fluorescence polarization, human | inhibition, % at 3.39 µM | recombinant pPAFAH, FP-rhodamine probe fluorescence polarization | Platelet-activating factor acetylhydrolase (Homo sapiens), Q13093 | AID 463082, 2010 | 330,000 compounds, 1.5% hits;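 active = inhibition above the mean inhibition across the screen plus 3 SD, cut at about 25% in these data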;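 also: inhibitors block binding of the rhodamine activity-based probe so polarization drops; 0% = enzyme with DMSO and 100% = wells lacking pPAFAH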
Target sequence (Q13093 whole entry, looked up): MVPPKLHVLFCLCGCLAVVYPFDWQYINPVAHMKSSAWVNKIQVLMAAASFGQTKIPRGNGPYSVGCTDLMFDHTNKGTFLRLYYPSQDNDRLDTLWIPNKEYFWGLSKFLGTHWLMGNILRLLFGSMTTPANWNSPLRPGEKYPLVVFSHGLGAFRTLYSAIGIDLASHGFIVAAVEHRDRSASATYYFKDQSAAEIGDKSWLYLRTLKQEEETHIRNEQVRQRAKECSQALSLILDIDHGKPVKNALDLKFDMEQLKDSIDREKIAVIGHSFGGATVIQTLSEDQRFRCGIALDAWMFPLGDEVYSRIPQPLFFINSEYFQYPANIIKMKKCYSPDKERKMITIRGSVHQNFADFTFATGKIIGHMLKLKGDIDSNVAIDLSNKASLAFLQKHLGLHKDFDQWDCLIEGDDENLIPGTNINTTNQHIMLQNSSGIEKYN
ASAP1 GAP inh: inhibitors of human ASAP1 ArfGAP activity, primary screen, biochemical, fluorescence polarization | Arf-GAP with SH3 domain, ANK repeat and PH domain-containing protein 1 (Homo sapiens), … | ASAP1-stimulated ARF1 GTP hydrolysis, GDP FP detection | inhibition, % at 16.5 µM | 360,000 compounds, 0.19% hits; in the data active = inhibition above about 25%;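 also: 0% = vehicle with enzyme and substrate and 100% = no enzyme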
PAFAH1B3 FP inh: PAFAH1B3 enzyme inhibitors, primary screen, biochemical, fluorescence polarization, human; recombinant PAFAH1B3, FP-rhodamine probe; inhibition, % at 3.39 µM; 340,000 compounds, 0.28% hits;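 active = inhibition above the screen-wide average of all tested compounds plus 3 SD, cut at about 25% in these data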;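 also: 0% = enzyme with DMSO only and 100% = wells lacking PAFAH1B3 protein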
PAFAH2 FP inh: PAFAH2 enzyme inhibitors, primary screen, biochemical, fluorescence polarization, human; inhibition, % at 3.39 µM; AID 492956, 2010; 340,000 compounds, 0.99% hits; recombinant PAFAH2, FP-rhodamine activity probe; Platelet-activating factor acetylhydrolase 2, cytoplasmic (Homo sapiens), Q99487;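 active = inhibition above the mean over all tested compounds plus 3 SD, cut at about 30% in these data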;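 also: inhibitors block probe labeling of enzyme so polarization drops; 0% = enzyme with DMSO and 100% = wells lacking PAFAH2 protein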
ARFGAP1 inh: inhibitors of rat ARFGAP1 GAP activity, primary screen, biochemical, fluorescence polarization, GDP tracer; 360,000 compounds, 0.26% hits; ADP-ribosylation factor GTPase-activating protein 1 (Rattus norvegicus), Q62848; inhibition, % at 16.5 µM; Arfgap1-stimulated ARF1 GTP hydrolysis, GDP FP detection;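 active = inhibition above a per-plate limit, mean inhibition of low control wells plus 3 SD, cut at about 25% in these data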;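 also: 0% = DMSO wells with enzyme and 100% = wells lacking Arfgap1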
Target sequence (Q62848 1-136 limits assumed): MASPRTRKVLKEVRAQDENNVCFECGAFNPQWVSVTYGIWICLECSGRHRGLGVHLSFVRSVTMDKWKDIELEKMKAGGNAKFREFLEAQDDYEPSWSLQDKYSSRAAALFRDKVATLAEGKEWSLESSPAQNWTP
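Material: rat Arfgap1 GAP domain (His6, aa 1-136), purified enzyme. Also added: human ARF1(Δ1-17)-GTP substrate. Compound dosing: 16.5 µM single point, 1.26% DMSO. Timing: enzyme reaction 120 min at 25 °C after 20 min preincubation. Signal: GDP detection by fluorescence polarization. Read-out basis: percent inhibition of GAP-stimulated GDP formation, scaled between DMSO and no-Arfgap1 medians.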
PAFAH1B2 FP inh: PAFAH1B2 enzyme inhibitors, primary screen, biochemical, fluorescence polarization, human; Platelet-activating factor acetylhydrolase IB subunit alpha2 (Homo sapiens), P68402; recombinant PAFAH1B2, FP-rhodamine activity probe; inhibition, % at 3.39 µM; 340,000 compounds, 1.2% hits; AID 492953, 2010;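 active = inhibition above the mean of all tested compounds plus 3 SD, cut at about 24% in these data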;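 also: 0% = enzyme with DMSO and 100% = wells lacking PAFAH1B2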
ASAP1 inh confirm: ASAP1 GAP activity inhibitors, confirmation, biochemical, fluorescence polarization, human, triplicate; shares compounds with ASAP1 GAP inh; ASAP1-stimulated Arf1 GTPase, GDP fluorescence polarization; inhibition, % at 16.5 µM; 620 compounds, 37% hits; AID 624431, 2012;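 active = mean inhibition over triplicates exceeds the hit threshold derived for the earlier primary screening run, cut at about 25% in these data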
ARFGAP1 inh conf: ARFGAP1 inhibitor hit confirmation, biochemical, fluorescence polarization, triplicate; shares compounds with ARFGAP1 inh; ARFGAP1-stimulated ARF1 GTP hydrolysis, GDP tracer FP; inhibition, % at 16.5 µM; 890 compounds, 30% hits; AID 651608, 2012;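 active = average inhibition over triplicates above the hit cutoff set in the earlier primary screen, cut at about 25% in these data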;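 also: 0% = Arfgap1 plus ARF1-GTP with DMSO and 100% = wells lacking Arfgap1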
Active calls of the source: *.

For CC(=O)c1cccc(NC(=O)c2cccc3c(-c4cccnc4)coc23)c1 the results were ASAP1 GAP inh 35*, ARFGAP1 inh 26*, ASAP1 inh confirm 26* and ARFGAP1 inh conf 29*.
`Cc1ccc([N+](=O)[O-])cc1-c1ccc(/C=C(\C#N)c2[nH]nc(N)c2C#N)o1` gave pPAFAH FP inh 30*, ASAP1 GAP inh 41*, PAFAH1B3 FP inh 5, PAFAH2 FP inh 22, ARFGAP1 inh 45*, PAFAH1B2 FP inh 2, ASAP1 inh confirm 56* and ARFGAP1 inh conf 58*.
`CN(Cc1ccccc1F)C(=O)CN1c2cccc3cccc(c23)S1(=O)=O` gave pPAFAH FP inh 9, ASAP1 GAP inh 30*, PAFAH1B3 FP inh 2, PAFAH2 FP inh -1, ARFGAP1 inh 29*, PAFAH1B2 FP inh 0, ASAP1 inh confirm 41* and ARFGAP1 inh conf 51*.
COC(=O)c1ccc(COc2ccc(/C=C(\C#N)c3nc4ccccc4[nH]3)cc2OC)o1 was read as pPAFAH FP inh -4, ASAP1 GAP inh 35*, PAFAH1B3 FP inh -19, PAFAH2 FP inh -20, ARFGAP1 inh 61*, PAFAH1B2 FP inh -6, ASAP1 inh confirm 78* and ARFGAP1 inh conf 108*.
COc1ccc(/C=C2\Oc3cc(OCC(=O)N4CCC(C(=O)O)CC4)ccc3C2=O)c(OC)c1OC was read as pPAFAH FP inh -6, ASAP1 GAP inh 32*, PAFAH1B3 FP inh 1, PAFAH2 FP inh 0, ARFGAP1 inh 31*, PAFAH1B2 FP inh 0, ASAP1 inh confirm 35* and ARFGAP1 inh conf 41*.
CCn1cc(C(=O)Nc2ncccc2O)c(=O)c2cc(F)c(N3CCN(C(=O)c4ccco4)CC3)cc21 was read as pPAFAH FP inh 5, ASAP1 GAP inh 5, PAFAH1B3 FP inh 9, PAFAH2 FP inh 20, ARFGAP1 inh 4 and PAFAH1B2 FP inh 4.
Screening N#CCC(=O)Nc1ccc(C(=O)OCC(=O)NNC(=O)c2cccs2)cc1 returned pPAFAH FP inh 1, ASAP1 GAP inh 13, PAFAH1B3 FP inh -9, PAFAH2 FP inh 13, ARFGAP1 inh 10 and PAFAH1B2 FP inh -2.
Screening O=C1CC(=O)N(Cc2cccs2)C(=O)N1 returned pPAFAH FP inh 2, ASAP1 GAP inh 7, PAFAH1B3 FP inh 4, PAFAH2 FP inh -4, ARFGAP1 inh 0 and PAFAH1B2 FP inh 10.
`Cc1ccccc1N(C=O)c1ccccc1C` gave ASAP1 GAP inh -9, PAFAH1B3 FP inh 6, PAFAH2 FP inh 4, ARFGAP1 inh -14 and PAFAH1B2 FP inh 3.
`O=C(NCCc1ccc(F)cc1)c1cccc(NC(=O)c2ccccc2)c1` gave pPAFAH FP inh -7, ASAP1 GAP inh 13, PAFAH1B3 FP inh -2, PAFAH2 FP inh 2, ARFGAP1 inh 37*, PAFAH1B2 FP inh 2 and ARFGAP1 inh conf 3.
`COc1cccc(NC(=O)CN(C)C(=O)c2ccc(-c3ccc(Cl)cc3)o2)c1` gave pPAFAH FP inh 4, ASAP1 GAP inh 9, PAFAH1B3 FP inh 5, PAFAH2 FP inh -10, ARFGAP1 inh -12 and PAFAH1B2 FP inh -2.
`COc1ccccc1NS(=O)(=O)c1cc(NC(=O)c2cc(=O)[nH]c3ccccc23)ccc1N1CCOCC1` gave pPAFAH FP inh 2, ASAP1 GAP inh 15, PAFAH1B3 FP inh -4, PAFAH2 FP inh -2, ARFGAP1 inh 28*, PAFAH1B2 FP inh -2 and ARFGAP1 inh conf 9.
CCCCN1C[C@H](CO)Oc2cccc(F)c2S1(=O)=O was read as ASAP1 GAP inh -3, PAFAH1B3 FP inh 0, PAFAH2 FP inh -4, ARFGAP1 inh 12 and PAFAH1B2 FP inh 4.
For CC(C)(C)C1CCC(OC(=O)c2ccncc2)CC1 (centres undefined) the results were pPAFAH FP inh 1, ASAP1 GAP inh -5, PAFAH1B3 FP inh 11, PAFAH2 FP inh -2, ARFGAP1 inh -4 and PAFAH1B2 FP inh 0.
For CCCC(=O)OCC(=O)Nc1ccc(N=Nc2ccccc2)cc1 the results were pPAFAH FP inh 10, ASAP1 GAP inh -5, PAFAH1B3 FP inh 10, PAFAH2 FP inh -2, ARFGAP1 inh -1 and PAFAH1B2 FP inh 0.
Screening O=C(c1ccc(F)cc1F)N1CCCc2ccccc21 returned ASAP1 GAP inh 5, PAFAH1B3 FP inh 6, PAFAH2 FP inh -1, ARFGAP1 inh 12 and PAFAH1B2 FP inh 8.
For CC(=O)NC(c1cccc(F)c1)c1nc(-c2ccc3ccccc3c2)cs1 (centres undefined) the results were ASAP1 GAP inh 9 and ARFGAP1 inh 13.
For CNC(=O)c1cc(S(=O)(=O)NC2CCCCCC2)ccc1C the results were ASAP1 GAP inh -1, PAFAH1B3 FP inh 3, PAFAH2 FP inh 1, ARFGAP1 inh 5 and PAFAH1B2 FP inh 9.
`COc1cc(/C=C/C(=O)Nc2ccc3nc4n(c(=O)c3c2)CCCC4)cc(OC)c1OC` gave pPAFAH FP inh -6, ASAP1 GAP inh 27*, PAFAH1B3 FP inh -1, PAFAH2 FP inh 5, ARFGAP1 inh 25*, PAFAH1B2 FP inh 1, ASAP1 inh confirm 43* and ARFGAP1 inh conf 38*.
`COCc1ccc(-c2c(-c3ccc(OC)cc3)oc(=O)c3cc(OC)c(OC)cc23)cc1` gave pPAFAH FP inh 4, ASAP1 GAP inh 1, PAFAH1B3 FP inh -12, PAFAH2 FP inh -4, ARFGAP1 inh 1 and PAFAH1B2 FP inh -4.
For Cc1nn(Cc2ccc(C(=O)Nc3ccc(C(=O)OC(C)C)cc3)o2)c(C)c1Cl the results were pPAFAH FP inh -8, ASAP1 GAP inh 15, PAFAH1B3 FP inh -8, PAFAH2 FP inh -1, ARFGAP1 inh 26*, PAFAH1B2 FP inh 0 and ARFGAP1 inh conf 27*.
Nc1cccc(-c2nc3cc(S(=O)(=O)c4ccc5oc(-c6cccc(N)c6)nc5c4)ccc3o2)c1 was read as pPAFAH FP inh 3, ASAP1 GAP inh 4, PAFAH1B3 FP inh -6, PAFAH2 FP inh 5, ARFGAP1 inh 26*, PAFAH1B2 FP inh -1 and ARFGAP1 inh conf 21.
`COc1cc2c3nnc(-c4ccc(F)cc4)c-3cn(Cc3ccc(C)cc3)c2cc1OC` gave pPAFAH FP inh 13, ASAP1 GAP inh 16, PAFAH1B3 FP inh -1, PAFAH2 FP inh -7, ARFGAP1 inh 39*, PAFAH1B2 FP inh 2 and ARFGAP1 inh conf 48*.
